Only some compounds are listed: those with a hit (about 2.3% of all), similar ones and a draw of the others.
TRPC6 act = activates the mouse TRPC6 cation channel | Q61143 | HEK293-TRPC6 membrane potential dye fluorescence; hits give high values | B-score at 10 µM | 0.13% of 310,000 active;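 active = B-score of the integrated fluorescence ratio above library mean plus 3 SD, and starting fluorescence ratio within library mean plus 5 SD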;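 note: higher score means more depolarization so channel activation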
Target sequence (Q61143 whole entry, looked up): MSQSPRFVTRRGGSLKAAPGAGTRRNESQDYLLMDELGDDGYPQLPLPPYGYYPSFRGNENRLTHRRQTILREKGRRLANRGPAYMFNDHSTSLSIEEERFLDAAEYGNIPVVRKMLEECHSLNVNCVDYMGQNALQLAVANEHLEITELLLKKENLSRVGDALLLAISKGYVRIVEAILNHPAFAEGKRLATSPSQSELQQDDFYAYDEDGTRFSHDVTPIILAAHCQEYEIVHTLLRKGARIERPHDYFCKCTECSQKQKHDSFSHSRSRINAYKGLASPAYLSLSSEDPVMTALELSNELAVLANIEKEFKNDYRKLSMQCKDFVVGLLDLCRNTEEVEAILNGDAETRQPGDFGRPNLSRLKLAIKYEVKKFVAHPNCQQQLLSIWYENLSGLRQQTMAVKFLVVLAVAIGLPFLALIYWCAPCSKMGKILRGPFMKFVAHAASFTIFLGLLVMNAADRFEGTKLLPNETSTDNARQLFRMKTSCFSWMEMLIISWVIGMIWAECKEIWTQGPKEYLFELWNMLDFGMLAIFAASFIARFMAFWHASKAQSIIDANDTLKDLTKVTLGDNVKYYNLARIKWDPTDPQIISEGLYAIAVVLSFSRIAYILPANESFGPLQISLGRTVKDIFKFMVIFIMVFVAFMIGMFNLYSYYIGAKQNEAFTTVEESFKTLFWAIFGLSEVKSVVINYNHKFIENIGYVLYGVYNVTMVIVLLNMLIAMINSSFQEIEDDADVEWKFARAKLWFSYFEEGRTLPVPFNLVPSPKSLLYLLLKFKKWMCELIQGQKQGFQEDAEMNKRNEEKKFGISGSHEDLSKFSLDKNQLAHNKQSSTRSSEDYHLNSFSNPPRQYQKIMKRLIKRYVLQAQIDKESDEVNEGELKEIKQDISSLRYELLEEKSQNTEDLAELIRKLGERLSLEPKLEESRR
TRPC4 block = inhibitors of mouse TRPC4 channel; Q9QUQ5; HEK293 TRPC4beta/mu-opioid, DAMGO-evoked Fluo4 calcium flux; hits give low values; AID 2247; 0.39% of 300,000 active; B-score at 10 µM;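 active = B-score over 3 SD under the library average, no early fluorescence shift, positive overall ratio signal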
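Assay system: Stable TRPC4beta/mu-opioid receptor HEK293 cells | Reagent: DAMGO in two steps, submaximal then maximal | Compound dosing: Single concentration per test compound | Signal: Fluo4 Ca2+ flux fluorescence | Evaluation: Per-well B score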
TRPC6 inh = blocks the mouse TRPC6 cation channel; B-score at 10 µM; HEK293-TRPC6, membrane potential dye, ACh-evoked depolarization; hits give low values; 1.1% of 310,000 active;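 active = B-score under library mean minus 3 SD, initial fluorescence not abnormally high, positive integrated signal ratio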;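 note: B-score derived from integrated fluorescence ratio over the kinetic read; more negative B-score means stronger inhibition of depolarization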
TRPC4 act = activators of mouse TRPC4 channel; Q9QUQ5; B-score at 10 µM; 0.49% of 310,000 active; HEK293 TRPC4beta/mu-opioid, Fluo4 calcium fluorescence; hits give high values;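 active = B-score above 5 SD of library B-scores, and initial fluorescence ratio not above library mean plus 5 SD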;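 note: positive B-score marks a calcium rise read as TRPC4 activation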
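Assay system: HEK293 cells stably co-expressing mouse TRPC4beta and mu-opioid receptor / Timing: Fluo4 dye loading 45 min at room temperature, 110 s recording / Signal: Fluo4 calcium-sensitive dye fluorescence, kinetic, 1 Hz baseline / Read-out: integrated baseline-normalised fluorescence ratio, converted to per-well B score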
TRPC4 potent = allosteric potentiators of mouse TRPC4 channel. Q9QUQ5. HEK293 TRPC4beta/mu-opioid, DAMGO EC20, Fluo-4 Ca2+ flux; hits give high values. B-score at 10 µM. 0.42% of 310,000 active;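 active = B-score of calcium response area above 5 SD of library B-scores, with initial fluorescence ratio within 5 SD of library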;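 note: B-score of integrated fluorescence ratio over time as area under calcium response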
* = called active by the depositor; i = inactive; / = no result shown.

SMILES	TRPC6 act	TRPC4 block	TRPC6 inh	TRPC4 act	TRPC4 potent
Cc1ccccc1NC(=O)CSc1nc2ccccc2c(=O)n1CC1CCCO1 (stereo not given)	i	i	i	i	i
O=C(NCCNC1CCC(c2ccccc2)CC1)c1ccc(F)cc1 (stereo not given)	i	i	i	61*	i
CCCC(=O)NC(c1ccccc1)c1ccc2cccnc2c1O (stereo not given)	i	i	-5.8*	i	i
CC(C)CCn1c(Sc2nc3ccccc3o2)nc2c1c(=O)[nH]c(=O)n2C	i	i	i	i	17*
COc1ccccc1CC(=O)c1ccc(OCc2ccccc2)cc1	i	i	i	i	i
O=C(C1COc2ccccc2O1)N1CCN(c2ccccc2Cl)CC1 (stereo not given)	i	i	i	i	i
COc1ccccc1C(=O)COC(=O)CSC(C)C(=O)Nc1cc(C)on1 (stereo not given)	i	i	i	i	i
CN(C)CCCOC(=O)c1ccc(Cl)cc1Cl	i	i	i	i	27*
O=C(NCCc1cccc(Cl)c1)c1ccc(OC2CCN(Cc3ccccn3)CC2)cc1	i	i	i	150*	i
O=C(CCNC(=O)Cn1ccc2ccccc2c1=O)NCCN1CCN(c2cccc(Cl)c2)CC1	i	-6*	i	i	i
CC(C)(C)c1ccc(OCCC(=O)OCC(=O)NC2CCS(=O)(=O)C2)cc1 (stereo not given)	i	i	i	i	i
COc1cc(OC)cc(C(=O)NC(=S)NNC(=O)Cc2cccs2)c1	i	i	i	147*	i
COc1cc(NC(=O)CCN2CCN(CCO)CC2)cc(OC)c1	i	i	i	45*	i
Cc1nc2cc(CO)ccc2n1C	i	i	i	i	i
O=C(c1cc2cc(Br)cc(Br)c2oc1=O)N1CCCC1	i	i	i	i	17*
CCOc1ccccc1CN1CCN(Cc2cccc3nonc23)CC1CCO (stereo not given)	i	-6*	i	i	i
COCCNCC(=O)N1c2ccccc2Sc2ccccc21	i	i	i	i	i
COC(=O)[C@H](Cc1ccccc1)NC(=O)c1ccc2ccccc2n1	i	i	i	i	16*
CCCCN(CC)CCCNC(=O)c1cc2c(-c3ccc(OC)c(OC)c3)nn(C)c2s1	i	i	i	82*	i
CCOC(=O)C1=C(N)OC2=C(C(=O)CC(C)(C)C2)C1c1ccc(CC)s1 (stereo not given)	i	i	i	i	16*
CCOC(=O)C1CCN(C(=O)Cn2c(=O)c3cccn3c3cccnc32)CC1	i	i	i	i	i
COc1ccc(C(=O)OCCc2sc[n+](CC(=O)c3ccccc3)c2C)cc1	i	i	-5.3*	i	i
COC(=O)c1ccc(CN2CCCC(C(=O)Nc3ccc(-c4ccn[nH]4)cc3)C2)cc1 (stereo not given)	i	i	i	50*	i
CC1C(=O)N(Cc2ccccc2F)c2ccccc2N1C(=O)c1c(F)cccc1F (stereo not given)	i	i	i	i	10*
Cc1ccc(S(=O)(=O)NCc2ccccc2)cc1C(=O)NC1CCC(C)CC1 (stereo not given)	i	i	i	i	i
SMILES	TRPC6 act	TRPC4 block	TRPC6 inh	TRPC4 act	TRPC4 potent
O=c1[nH][nH]c(-c2ccccc2)c1C=Nc1ccc(F)cc1F	i	i	i	i	79*
Cn1c(/N=C/c2cccs2)nc2ccccc21	i	i	i	i	i
CCOc1cc(CNCCCN2CCOCC2)cc(Br)c1OCC(=O)Nc1cccc(C(F)(F)F)c1	i	-6*	i	i	i
O=C(O)C[C@H]1c2cc(F)ccc2S(=O)(=O)N1C1CCN(Cc2ccccc2)CC1	i	i	i	i	i
Cc1ccccc1NC(=O)C1Cc2ccccc2CN1C(=O)OCc1ccccc1 (stereo not given)	i	i	i	i	i
O=C(Cn1cc(S(=O)(=O)Cc2ccccc2F)c2ccccc21)N1CCOCC1	i	i	i	i	i
COc1ccc(C2=NOC(c3nnc(-c4ccccc4)o3)C2)cc1 (stereo not given)	i	i	i	i	i
O=C(Cc1ccc([N+](=O)[O-])cc1)OCc1c(F)cccc1Cl	i	i	i	i	i
CCOc1ccc(CSC(=N)N)cc1Cl	i	i	i	120*	i
CCc1ccccc1Nc1nc2ccccc2[nH]1	i	-5*	i	i	i
O=c1c2ccccc2[nH]c(=S)n1CCN1CCN(Cc2ccccc2)CC1	i	-6*	i	i	i
COc1ccccc1CNCC(O)Cn1c2ccccc2c2ccccc21 (stereo not given)	i	i	i	80*	i
O=C(COC(=O)C1CC1)Nc1nc(-c2ccc(F)c(F)c2)cs1	i	-6*	i	i	i
CCc1ccccc1NC(=S)N(CCCN(C)C)Cc1cc2cc3c(cc2[nH]c1=O)OCO3	i	-8*	i	i	i
Cc1ccccc1OCCCCc1c(C)n[nH]c1C	i	-6*	i	i	i
C/C(=N/NC(=O)CNC(=O)COc1ccccc1)c1ccc(Cl)cc1	i	i	i	i	i
O=C(NCCN1CCCC1)c1ccc2c(=O)n(CCc3ccccc3)c(=O)[nH]c2c1	i	i	i	i	12*
N#CC(C#N)=C1NC(N)=C(C#N)C(c2ccccc2)=C1C#N	i	i	i	i	i
C[C@H](C(=O)O)c1n[nH]c(=O)c2ccccc12	i	i	i	i	i
CCC(=O)NCCc1nc2cc(NC(=O)c3ccc(F)cc3)ccc2n1C	i	i	i	i	i
N=c1c(C(=O)NCCc2ccccc2)cc2c(=O)n3ccccc3nc2n1Cc1ccco1	i	i	i	i	i
Cc1ccc(-c2nnc(SCC(=O)NNC(=O)COc3cccc(C)c3)n2C)cc1	i	i	i	i	i
CC(=O)C1=C(O)C(=O)N(Cc2ccccc2)C1c1ccc([N+](=O)[O-])cc1 (stereo not given)	i	-6*	i	i	i
CC(NCCC1(Cc2ccccc2Cl)CCOC(C)(C)C1)c1cccs1 (stereo not given)	i	i	i	68*	i
O=C1C=C(O)CC(c2ccc(Cl)c(Cl)c2)C1 (stereo not given)	i	i	i	i	11*

Screening results deposited in PubChem BioAssay by Johns Hopkins Ion Channel Center.
